Bioassay records from PubChem BioAssay.
STAT3 blocker: STAT3 signaling inhibition; U3A cells, IL-6 STAT3-luciferase reporter, luminescence; host cell line lacks STAT1; inhibition, % at 5.5 µM; hit rate 0.89% among 190,000; AID 862;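 active means inhibition above the mean inhibition across all screened compounds plus 3 SD, cut at about 44% in these data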;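 further: 0% = DMSO only wells and 100% = 100 µM nifuroxazide control wells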
C8 TRAIL sens: caspase-8 TRAIL sensitization. NB7+C8 cells + TRAIL, ATPlite viability luminescence. inhibition (viability loss, TRAIL sensitization), % at 10 µM. hit rate 1% among 360,000. AID 624354;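 active means compounds causing at least 50% loss of cell viability in the single-dose screen, relative to plate controls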
PPC-1+TRAIL kill: kills PPC-1 cancer cells in the presence of TRAIL; PPC-1 cells + TRAIL, ATPLite viability luminescence; cell killing (% activity), % at 4 µM or 5 µM; hit rate 0.41% among 220,000; AID 1443;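 active means cell killing above 50% in the first pass at 4 µM, then a duplicate retest at 5 µM averaging 50% or more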;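 further: plate controls were cells with TRAIL plus DMSO for no effect and medium-only wells lacking cells for full effect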
STAT3 act: activators of IL-6 induced STAT3 signaling. U3A cells, IL-6 STAT3-luciferase reporter, luminescence; 100% = signal with IL-6 EC80 alone. activation (% of control), % at 5.6 µM. hit rate 0.91% among 190,000. AID 871;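 active means activation above the screen-wide mean of compound activation plus 3 SD, cut at about 130% in these data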;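 further: 0% = background luminescence of wells with medium and substrate only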
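Assay system – human STAT1-deficient U3A cells with stable STAT3-luciferase reporter · Also added – IL-6 (33 ng/mL) · Schedule – compound 1 h, then IL-6 6 h at 37 °C · Technique – reporter luminescence signal · Evaluation – % activation versus median of IL-6-stimulated wells · Benchmarks – IL-6-only wells as 100% reference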
STAT1 inh: reduces IFN-gamma driven STAT1 reporter signal. NIH 3T3 STAT1-luciferase reporter, luminescence. AID 920. hit rate 0.35% among 200,000. inhibition, % at 5.5 µM;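 active means inhibition above a set limit, the mean inhibition across all tested compounds plus 3 SD, cut at about 34% in these data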;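 further: 0% = IFN-gamma with DMSO and 100% = IFN-gamma with 300 µM nifuroxazide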
An asterisk follows results filed as active; . = not tested or not shown. Hits are enriched below; roughly 1.8% of the tested compounds scored in any of these assays.

SMILES | STAT3 blocker | C8 TRAIL sens | PPC-1+TRAIL kill | STAT3 act | STAT1 inh
Cc1cc(=O)oc2ccc(OCC(=O)N3CCC(C)CC3)cc12 | -35 | -5 | -1 | 135* | 1
Cc1csc(=NC(=O)c2ccccc2)n1C | 14 | 9 | 18 | 92 | -29
COc1ccccc1NS(=O)(=O)c1ccc(C(=O)N2CC(C)OC(C)C2)cc1 (stereo not given) | . | -6 | . | . | .
C[C@H](NC(=O)c1[nH]cnc1C(=O)Nc1ccc(CNC(=O)OC(C)(C)C)cc1)C(=O)OCc1ccccc1 | . | 75* | -13 | . | .
COc1ccccc1NC(=O)c1ccc(NC(=O)c2ccc(=O)[nH]c2)cc1 | . | -6 | . | . | .
C[C@H](CO)N1C[C@H](C)[C@@H](CN(C)CC2CCCCC2)Oc2ccc(NC(=O)Cn3cnnn3)cc2C1=O | . | -3 | . | . | .
CCN(CC(=O)NCc1ccc(Cl)cc1)C(=O)COc1ccc(C)cc1C | . | -6 | . | . | .
O=C(CSc1nnc(NC(=O)c2ccccc2)s1)NC1CCCC1 | . | 57* | . | . | .
CCOC(=O)N1CCN(C(=O)C(C)N(c2ccc(Oc3ccccc3)cc2)S(C)(=O)=O)CC1 (stereo not given) | 13 | 6 | 32 | 93 | -2
CC(C)(C)c1ccc(C(=O)Nc2cccc(C(=O)N3CCOCC3)c2)cc1 | . | 63* | . | . | .
O=C(Nc1ncnc2c1C(c1ccccc1)c1c(ccc3ccccc13)O2)c1ccccc1 (stereo not given) | . | 59* | . | . | .
COc1ccc(/C=C2\CCCC3C2=NN(C(=O)COC(=O)CNC(=O)c2ccccc2)C3c2ccc(OC)cc2)cc1 (stereo not given) | 6 | 59* | 20 | 94 | 12
O=[N+]([O-])c1ccc(N2CCN(Cc3ccccc3)CC2)s1 | . | -2 | . | . | .
COc1ccccc1NC(=O)c1ccc(C(=O)Nc2ccccc2OC)nc1 | . | 4 | . | . | .
COc1ccccc1N/C=C/c1onc(C)c1[N+](=O)[O-] | 87* | 47 | 33 | 26 | 76*
COc1cc(/C=N/N=C2/C(=O)Nc3ccccc32)ccc1O | -13 | 74* | 22 | 110 | 5
Cc1cc2nc(-c3ccc(SCC(=O)Nc4nccs4)nc3)[nH]c2cc1C | -10 | 59* | 25 | 108 | -29
COc1ccc(C)cc1Nc1nc(N)c2cc(OC)c(OC)cc2n1 | . | 15 | . | . | .
O=C(O)c1ccc(S(=O)(=O)N2CCC(NC(=O)C3CCCCC3)CC2)cc1 | . | -30 | . | . | .
Nc1ccn(CC(=O)N[C@H](CO)Cc2c[nH]c3ccccc23)c(=O)n1 | . | -6 | . | . | .
Cc1c(C(=O)NCc2cccc([N+](=O)[O-])c2)sc(=O)n1Cc1ccc(C(C)C)cc1 | . | -18 | . | . | .
O=S1(=O)CCN(C2CCCCCC2)CC1 | . | 3 | . | . | .
COC(=O)c1cnc(N)s1 | . | -3 | . | . | .
O=C(Nc1nnc(SCC(=O)N2CCOCC2)s1)c1ccccc1 | 4 | 75* | 71* | 97 | -17
CCn1cc(Cl)c(C(=O)N2N=C(c3ccc4ccccc4c3)CC2c2ccccc2O)n1 (stereo not given) | -4 | 4 | 13 | 102 | 0
SMILES | STAT3 blocker | C8 TRAIL sens | PPC-1+TRAIL kill | STAT3 act | STAT1 inh
CC(=O)N1N=C(c2ccco2)CC1c1cccs1 (stereo not given) | 9 | 6 | -5 | 95 | 7
Cc1cc(NC(=O)c2ccc(C(C)(C)C)cc2)no1 | . | 70* | . | . | .
Cc1cc(C)c(S(=O)(=O)NCCc2ccncc2)c(C)c1 | . | 6 | . | . | .
C[C@H](CO)N1C[C@H](C)[C@@H](CN(C)Cc2cccnc2)Oc2cc(-c3cccnc3)ccc2S1(=O)=O | . | -3 | . | . | .
O=C(C#Cc1cccc([N+](=O)[O-])c1)c1ccccc1 | 7 | 83* | 9 | 95 | 10
Cn1c(O)c(C(C#N)=C2N=c3ccccc3=N2)c2ccccc21 | -34 | -14 | 21 | 135* | 14
CN(C)C(=O)c1ccc(N=Nc2c(O)c3ccccc3[nH]c2=O)cc1 | . | 76* | . | . | .
c1ccc(COc2ncnc3c2ncn3CCCNCC(c2ccccc2)c2ccccc2)cc1 | . | 63* | . | . | .
COC(=O)C(Cc1ccccc1)NC(=O)CCNC(=O)c1ccco1 (stereo not given) | . | -11 | . | . | .
CC(Cl)C(=O)N1c2ccccc2CCc2ccccc21 (stereo not given) | . | 5 | . | . | .
Cc1c(C(=O)Nc2nc3ccccc3[nH]2)oc2ccccc12 | -58 | 42 | 16 | 145* | -66
CCCc1cc(=O)oc2c3c(c4c(c12)OC(C)(C)C=C4)OC(C)C(C)C3O (stereo not given) | . | 78* | -18 | . | .
CN(C)c1cccc(C(=O)N/N=C/c2ccsc2)c1 | -6 | 58* | 31 | 109 | -27
Cc1cc(C)c(S(=O)(=O)/N=C2\C=C(NS(=O)(=O)c3ccccc3)C(=O)c3ccccc32)c(C)c1 | . | -2 | . | . | .
N#Cc1nc(Nc2cccc(Cl)c2)c2ncn(C3CCCC3)c2n1 | . | 52* | . | . | .
CC(C)CC1(C2CCCC2)NC(=O)NC1=O (stereo not given) | . | -4 | . | . | .
O=C(CCl)N(Cc1ccccc1)c1ccccc1 | 23 | 96* | 12 | 83 | 17
Cc1cc(C)n2nc(C(=O)Nc3ccc4c(c3)OCO4)nc2n1 | 1 | 7 | 37 | 100 | -14
COc1ccc2cc1Oc1ccc(cc1)C[C@H]1c3c(cc(OC)c4c3Oc3c(ccc5c3[C@H](C2)N(C)CC5)O4)CCN1C | . | 88* | . | . | .
O=C(NCCc1ccc(Cl)cc1)C1CCC(CNc2c(N3CCCCC3)c(=O)c2=O)CC1 (stereo not given) | -4 | 51* | -1 | 103 | 0
CCOC(=O)C1=C(CC)Nc2ccccc2N=C1NC(=O)Nc1ccc(Cl)c(Cl)c1 | -7 | 56* | -8 | 104 | 7
C/C(=N\NC(=O)c1nn(C)c(C)c1Br)c1ccc(NC(=O)C2CCCC2)cc1 | . | 14 | . | . | .
Cc1cccc(-c2noc(-c3ccc4c(c3)OCO4)n2)c1 | 69* | 61* | 34 | 43 | 16
OC(c1ccccc1)(c1ccccc1)C1CCN(CCCOc2ccc3c(c2)CCCC3)CC1 | . | 66* | . | . | .
CCOc1ccc(C2=Nn3c(nnc3-c3ccccc3OC)SC2)cc1 | -49 | -8 | -12 | 146* | -16
SMILES | STAT3 blocker | C8 TRAIL sens | PPC-1+TRAIL kill | STAT3 act | STAT1 inh
Cc1onc(-c2ccccc2Cl)c1C(=O)O/N=C(\N)c1ccccc1 | . | 92* | . | . | .
Oc1ccc(-c2nc3ccccc3s2)cc1 | . | 62* | 32 | . | .
C=CCOc1ccc(CNc2ccc3[nH]c(=O)[nH]c3c2)cc1OC | 0 | -10 | 14 | 103 | -2
Nc1nc(N)c2cc(Sc3cccc(C(F)(F)F)c3)ccc2n1 | . | 73* | . | . | .
CC1=NN(c2nc(-c3ccccc3)cs2)C(=O)C1N=Nc1ccccc1 (stereo not given) | 25 | -7 | 14 | 87 | -15
COc1ccc(C(=O)OCC(=O)N(C)C2CCS(=O)(=O)C2)cc1Br (stereo not given) | . | 0 | . | . | .
COc1cc(OC)nc(Nc2nc(C(N)Cc3ccc(C(F)(F)F)cc3)cs2)n1 (stereo not given) | . | 80* | . | . | .
CCc1nnc(NC(=O)CSc2nc(C)c3c(c2C#N)CCCC3)s1 | 30 | 66* | 57* | 81 | 1
CC(Oc1cccnc1[N+](=O)[O-])C(=O)N1CCc2ccccc21 (stereo not given) | . | 2 | . | . | .
O=C(CSc1nc(C2CC2)nc2ccccc12)N1CCCCC1 | . | 7 | . | . | .
